# Laboratory results: BindingDB's records for doi:10.1021/jm9014197 (Wyeth Research, 2009)
# Target: T1, Dickkopf-related protein 1 (Homo sapiens, UniProt O94907)
# T1 sequence (O94907 whole entry): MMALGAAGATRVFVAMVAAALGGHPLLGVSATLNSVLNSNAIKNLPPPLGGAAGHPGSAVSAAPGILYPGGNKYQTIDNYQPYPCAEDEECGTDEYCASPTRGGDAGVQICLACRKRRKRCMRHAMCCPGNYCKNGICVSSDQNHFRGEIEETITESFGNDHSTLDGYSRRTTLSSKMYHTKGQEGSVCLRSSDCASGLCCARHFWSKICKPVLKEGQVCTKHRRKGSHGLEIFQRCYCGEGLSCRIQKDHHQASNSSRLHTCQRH
# Test: Inhibition of Dkk1-mediated Wnt/beta-catenin signaling in osteosarcoma cells assessed as potentiation of TCF-luciferase response
# Summary of the method: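 Cells were transfected with a TCF-luciferase response element plus a renilla standard as the control read-out. Agonism was read as increased luciferase light output relative to DMSO alone. EC50 values are the average of at least two experiments run in triplicate.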
row,Structure (SMILES),EC50
1,Cc1ccc(-c2ccnc(N(C)c3ccc(S(N)(=O)=O)cc3)n2)s1 [4-(methyl(4-(5-methylthiophen-2-yl)pyrimidin-2-yl)amino)benzenesulfonamide],9800 nM
2,NCC1CCN(c2nccc(-c3ccc4ccccc4c3)n2)CC1 [(1-(4-(naphthalen-2-yl)pyrimidin-2-yl)piperidin-4-yl)methanamine],630 nM
3,CC(=O)NCC1CCN(c2nccc(-c3ccc4ccccc4c3)n2)CC1 [N-((1-(4-(naphthalen-2-yl)pyrimidin-2-yl)piperidin-4-yl)methyl)acetamide],1900 nM

# More lines, now with the values ahead:
row,EC50,Structure (SMILES)
1,1000 nM,NC1CCN(c2nccc(-c3ccc4ccccc4c3)n2)CC1 [1-(4-(naphthalen-2-yl)pyrimidin-2-yl)piperidin-4-amine]
2,7800 nM,Cc1ccc(-c2ccnc(Nc3ccc(S(N)(=O)=O)cc3)n2)s1 [4-(4-(5-methylthiophen-2-yl)pyrimidin-2-ylamino)benzenesulfonamide]
3,1000 nM,NS(=O)(=O)c1ccc(Nc2nccc(-c3ccc4ccccc4c3)n2)cc1 [4-(4-(naphthalen-2-yl)pyrimidin-2-ylamino)benzenesulfonamide]
